Experimental data reported in ChEMBL document CHEMBL1155199, “Synthesis of 6-aminomethyl derivatives of benzopyran-4-one with dual biological properties: anti-inflammatory-analgesic and antimicrobial” (Eur J Med Chem, 2009).
≈ marks a conversion by molar mass, not a printed value.

How the values were obtained:
Escherichia coli = experiment: Antibacterial activity against Escherichia coli ATCC 8739 by turbidity method; format: functional
Staphylococcus aureus = experiment: Antibacterial activity against Staphylococcus aureus ATCC 29737 by turbidity method; format: functional
Rhizopus arrhizus = experiment: Antifungal activity against Rhizopus oryzae NRRL 21498; format: functional
How it was run: (§1)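 Antifungal screen against R. oryza NRRL-21498 and P. citrum NCIM-768 with fluconazole as reference. Compounds that inhibited growth of one or more organisms were taken forward to MIC determination, reported in µg/mL.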

Rattus norvegicus [1] = experiment: Antiinflammatory activity in Wistar albino rat assessed as inhibition of carrageenan-induced paw edema at 20 mg/kg, po administered 30 mins before carrageenan challenge measured after 2 hrs relative to ibuprofen; format: functional
How it was run: (§2)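 Wistar albino rats (180–200 g), either sex, randomized into groups of six. Dosed 20 mg/kg p.o.; controls received 0.5% CMC. 30 min later, 0.1 mL 0.1% carrageenan in sterile 0.9% NaCl injected subplantar into the right hind paw. Paw volume read by plethysmometer at 2 and 3 h. Expressed as % inhibition, mean ± SEM, ANOVA with post hoc test.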

Rattus norvegicus [2] = experiment: Antiinflammatory activity in Wistar albino rat assessed as inhibition of carrageenan-induced paw edema at 20 mg/kg, po administered 30 mins before carrageenan challenge measured after 3 hrs relative to ibuprofen; format: functional; how it was run: as §2
Penicillium citrinum = experiment: Antifungal activity against Penicillium citrinum NCIM 768; format: functional; how it was run: as §1
Mus musculus = experiment: Analgesic activity in Swiss albino mouse assessed as protection against acetic acid-induced writhing at 20 mg/kg, po administered 1 hr before acetic acid challenge measured for 5 to 15 mins; format: functional
How it was run: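 Swiss albino mice (25–30 g), either sex, groups of six, habituated individually 30 min in test cage. Test agents 20 mg/kg suspended in 1.0% CMC given orally; controls received CMC only. 1 h later, 0.10 mL 1% aqueous acetic acid injected i.p. to induce writhing. Data are mean ± S.E., one-way ANOVA with post hoc test.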

Rattus norvegicus [3] = experiment: Gastrointestinal toxicity in Albino rat assessed as severity index at 60 mg/kg, po after 17 hrs relative to control; format: organism-based; design: dose 60 mg/kg, route oral; details: in vivo
How it was run: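 Rats fasted 24 h (water allowed), then dosed orally at 60 mg/kg as a suspension in 1% methyl cellulose; controls received vehicle alone. Normal diet for 17 h after dosing. Stomach mucosa examined under a magnifying glass and scored: 0.5 redness, 1.0 spot ulcers, 1.5 haemorrhagic streaks, 2.0 ulcers >3 but <5, 3.0 ulcers >5. Severity index is the group mean score minus the control mean. Data are mean ± S.E.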

Rattus norvegicus [4] = experiment: Effect on lipid peroxidation in Albino rat gastric mucosa assessed as malondialdehyde level per mg of protein at 60 mg/kg, po after 17 hrs relative to ibuprofen; format: ADME, organism-based; design: dose 60 mg/kg, route oral; details: in vivo
How it was run: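 Lipid peroxidation measured by the Ohkawa thiobarbituric acid–MDA colorimetric method. Tubes were heated 30 min at 80 °C in a shaking water bath, chilled 10 min in ice water, and centrifuged at 3000 rpm for 15 min. Supernatant absorbance was read at 540 nm against a blank. Results are nmol MDA/mg protein, mean ± S.E.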

Compound | MIC (Escherichia coli) | MIC (Staphylococcus aureus) | MIC (Rhizopus arrhizus) | inhibition in vivo at 20 mg/kg (Rattus norvegicus [1]) | inhibition in vivo at 20 mg/kg (Rattus norvegicus [2]) | MIC (Penicillium citrinum) | Activity (Mus musculus) | Activity (Rattus norvegicus [3]) | Activity (Rattus norvegicus [4])
CCn1cc(C(=O)O)c(=O)c2cc(F)c(N3CCNCC3)cc21 [NORFLOXACIN] | 6.25 µg/mL (≈ 19.6 µM) | 6.25 µg/mL (≈ 19.6 µM) |  |  |  |  |  |  | 
NS(=O)(=O)c1ccc(NCc2ccc3oc(-c4ccccc4Cl)cc(=O)c3c2)cc1 | 50 µg/mL (≈ 113 µM) | 50 µg/mL (≈ 113 µM) | > 100 µg/mL | 32.2% | 58.2% | 25 µg/mL (≈ 56.7 µM) |  |  | 
Cc1ccc(NCc2ccc3oc(-c4ccccc4Cl)cc(=O)c3c2)cc1 | > 100 µg/mL | > 100 µg/mL | 50 µg/mL (≈ 133 µM) | 19.8% | 52.7% | > 100 µg/mL |  |  | 
COc1ccc(-c2cc(=O)c3cc(CNc4ccc(C)cc4)ccc3o2)cc1OC | 50 µg/mL (≈ 125 µM) | 25 µg/mL (≈ 62.3 µM) | 25 µg/mL (≈ 62.3 µM) | 18.7% | 50.8% | 25 µg/mL (≈ 62.3 µM) |  |  | 
COc1ccc(-c2cc(=O)c3cc(CCl)ccc3o2)cc1OC | 50 µg/mL (≈ 151 µM) | 10 µg/mL (≈ 30.2 µM) | 10 µg/mL (≈ 30.2 µM) | 33.3% | 49.4% | > 100 µg/mL |  |  | 
COc1ccc(-c2cc(=O)c3cc(CNc4ccc(S(N)(=O)=O)cc4)ccc3o2)cc1 | 50 µg/mL (≈ 115 µM) | 25 µg/mL (≈ 57.3 µM) | 10 µg/mL (≈ 22.9 µM) | 25.3% | 60.5% | 25 µg/mL (≈ 57.3 µM) |  |  | 
COc1ccc(-c2cc(=O)c3cc(CN(C)C)ccc3o2)cc1 | 50 µg/mL (≈ 162 µM) | 50 µg/mL (≈ 162 µM) | 10 µg/mL (≈ 32.3 µM) | 36% | 53.1% | 50 µg/mL (≈ 162 µM) |  |  | 
COc1ccc(-c2cc(=O)c3cc(CN4CCOCC4)ccc3o2)cc1 | 10 µg/mL (≈ 28.5 µM) | 10 µg/mL (≈ 28.5 µM) | 10 µg/mL (≈ 28.5 µM) | 62.7% | 75.3% | 10 µg/mL (≈ 28.5 µM) | 50.8% | 0.2 | 0.526 nmol
CC(C)Cc1ccc(C(C)C(=O)O)cc1 (stereo unspecified) [IBUPROFEN] |  |  |  |  |  |  | 65.06% | 0.9 | 
CN(C)Cc1ccc2oc(-c3ccccc3Cl)cc(=O)c2c1 | 50 µg/mL (≈ 159 µM) | > 100 µg/mL | > 100 µg/mL | 36.2% | 54.3% | > 100 µg/mL |  |  | 
COc1ccc(-c2cc(=O)c3cc(CNc4ccc(S(N)(=O)=O)cc4)ccc3o2)cc1OC | 10 µg/mL (≈ 21.4 µM) | 25 µg/mL (≈ 53.6 µM) | 10 µg/mL (≈ 21.4 µM) | 27.1% | 60.5% | 10 µg/mL (≈ 21.4 µM) |  |  | 
OC(Cn1cncn1)(Cn1cncn1)c1ccc(F)cc1F [FLUCONAZOLE] |  |  | 6.25 µg/mL (≈ 20.4 µM) |  |  | 6.25 µg/mL (≈ 20.4 µM) |  |  | 
O=c1cc(-c2ccccc2Cl)oc2ccc(CN3CCOCC3)cc12 | > 100 µg/mL | 50 µg/mL (≈ 141 µM) | 25 µg/mL (≈ 70.3 µM) | 64.4% | 82.5% | 25 µg/mL (≈ 70.3 µM) | 54.81% | 0.1 | 0.352 nmol
COc1ccc(-c2cc(=O)c3cc(CCl)ccc3o2)cc1 | 50 µg/mL (≈ 166 µM) | 10 µg/mL (≈ 33.3 µM) | 10 µg/mL (≈ 33.3 µM) | 32.2% | 38.7% | > 100 µg/mL |  |  | 
COc1ccc(-c2cc(=O)c3cc(CNc4ccc(C)cc4)ccc3o2)cc1 | 50 µg/mL (≈ 135 µM) | 50 µg/mL (≈ 135 µM) | 50 µg/mL (≈ 135 µM) | 18.7% | 51% | > 100 µg/mL |  |  | 
O=c1cc(-c2ccccc2Cl)oc2ccc(CN3CCNCC3)cc12 | > 100 µg/mL | > 100 µg/mL | 50 µg/mL (≈ 141 µM) | 56% | 73.9% | 50 µg/mL (≈ 141 µM) | 48.39% | 0.3 | 0.403 nmol
COc1ccc(-c2cc(=O)c3cc(CN4CCNCC4)ccc3o2)cc1 | 50 µg/mL (≈ 143 µM) | 50 µg/mL (≈ 143 µM) | 50 µg/mL (≈ 143 µM) | 39.5% | 68.9% | > 100 µg/mL | 40.36% | 0.4 | 0.599 nmol
COc1ccc(-c2cc(=O)c3cc(CN4CCNCC4)ccc3o2)cc1OC | 10 µg/mL (≈ 26.3 µM) | 25 µg/mL (≈ 65.7 µM) | 25 µg/mL (≈ 65.7 µM) | 54% | 72.2% | 50 µg/mL (≈ 131 µM) | 45.38% | 0.4 | 0.525 nmol
COc1ccc(-c2cc(=O)c3cc(CN4CCOCC4)ccc3o2)cc1OC | 10 µg/mL (≈ 26.2 µM) | 10 µg/mL (≈ 26.2 µM) | 10 µg/mL (≈ 26.2 µM) | 61.8% | 80.9% | 10 µg/mL (≈ 26.2 µM) | 53.61% | 0.1 | 0.331 nmol
COc1ccc(-c2cc(=O)c3cc(CN(C)C)ccc3o2)cc1OC | 25 µg/mL (≈ 73.7 µM) | 25 µg/mL (≈ 73.7 µM) | 10 µg/mL (≈ 29.5 µM) | 29.8% | 51% | 50 µg/mL (≈ 147 µM) |  |  | 
